From ChEMBL document CHEMBL1125313, “Analogs of Ac-CCK-7 incorporating dipeptide mimics in place of Met28-Gly29” (J Med Chem, 1992) come the findings set out here.

Starred links: 1 amine or outer side, 2 acyl side, 3 side chain; linkers in the order of their positions; H or OH if unused. Non-standard residues stand in square brackets, D forms with d. Residues, ends and D or L forms follow the SMILES beside them. Phe(4-SO3H) = N[C@@H](Cc1ccc(S(=O)(=O)O)cc1)C(=O)O; X3 = O=C(C[C@@H]1CCCC[C@@H]1N[*:1])[*:2]; X5 = O=C(C[C@H]1CCCC[C@@H]1N[*:1])[*:2]; X1 = Cc1c(N[*:1])cccc1C(=O)[*:2]; X4 = Cc1ccc(N[*:1])cc1C(=O)[*:2]; 3Abz = Nc1cccc(C(=O)O)c1; 4Abz = Nc1ccc(C(=O)O)cc1; CO = O=C([*:1])[*:2]; Ahx = NCCCCCC(=O)O; Ava = NCCCCC(=O)O; GABA = NCCCC(=O)O; βAla = NCCC(=O)O

Experiment [1] concerns the target T1, Cholecystokinin receptor type A (Rattus norvegicus, UniProt P30551).
T1 sequence (P30551 whole entry): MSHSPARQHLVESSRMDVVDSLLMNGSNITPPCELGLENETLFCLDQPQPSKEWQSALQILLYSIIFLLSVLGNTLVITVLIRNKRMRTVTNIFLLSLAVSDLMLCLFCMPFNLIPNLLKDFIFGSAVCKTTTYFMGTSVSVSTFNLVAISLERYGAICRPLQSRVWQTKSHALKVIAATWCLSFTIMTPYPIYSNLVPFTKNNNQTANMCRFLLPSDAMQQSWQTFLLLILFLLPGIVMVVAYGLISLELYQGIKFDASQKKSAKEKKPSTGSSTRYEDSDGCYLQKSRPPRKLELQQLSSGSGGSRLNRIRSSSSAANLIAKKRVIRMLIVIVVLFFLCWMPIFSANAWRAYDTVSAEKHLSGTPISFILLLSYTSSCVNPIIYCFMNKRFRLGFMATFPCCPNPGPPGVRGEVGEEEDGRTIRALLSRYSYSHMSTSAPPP
In words: The compound was tested in vitro for inhibition of specific [3H]propionyl-CCK-8 binding to cholecystokinin type A receptor in rat pancreatic membranes. The format is cell membranes, Membrane. Summed up:
(§1)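 Fresh pancreas from fasted rats homogenized at 0 °C in 10 mM HEPES, 130 mM NaCl, 5 mM MgCl2, pH 7.4. Pellet (48000g) resuspended in same buffer plus PMSF and bacitracin, ~0.100 mg protein per 1 mL. Incubated 30 min at 25 °C with 0.15 nM (final) [propionyl-3H]CCK-8. Filtered on GF/B and counted. Nonspecific binding with 1 μM CCK-8. IC50 by log-probit; actives confirmed in duplicate.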

The target of experiment [2] is T2, Gastrin/cholecystokinin type B receptor (Bos taurus, UniProt P79266).
T2 sequence (P79266 whole entry): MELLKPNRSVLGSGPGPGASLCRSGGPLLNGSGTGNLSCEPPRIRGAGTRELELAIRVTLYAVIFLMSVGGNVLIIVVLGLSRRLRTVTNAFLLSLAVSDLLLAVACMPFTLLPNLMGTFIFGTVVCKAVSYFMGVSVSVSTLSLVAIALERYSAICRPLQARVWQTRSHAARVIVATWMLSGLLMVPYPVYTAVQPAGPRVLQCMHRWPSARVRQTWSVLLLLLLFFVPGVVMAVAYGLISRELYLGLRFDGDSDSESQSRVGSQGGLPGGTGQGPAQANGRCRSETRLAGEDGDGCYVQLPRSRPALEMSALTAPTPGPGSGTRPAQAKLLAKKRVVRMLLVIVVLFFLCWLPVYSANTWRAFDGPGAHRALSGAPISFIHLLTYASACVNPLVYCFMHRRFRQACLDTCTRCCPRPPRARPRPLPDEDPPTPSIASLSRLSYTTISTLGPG
The experiment is described as follows: Inhibition of [3H]propionyl-CCK-8 binding to Cholecystokinin type B receptor in bovine striatum. The format is tissue-based. An outline of the steps: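 Frozen bovine striatum homogenized at 0 °C in 10 mM HEPES, 130 mM NaCl, 5 mM MgCl2, pH 7.4. Pellet (48000g) resuspended in same buffer plus PMSF and bacitracin, ~0.26 mg protein per 2 mL. Incubated 30 min at 25 °C with 0.15 nM (final) [propionyl-3H]CCK-8. GF/B filtration, scintillation counting. Nonspecific binding with 1 μM CCK-8. IC50 by log-probit; actives confirmed in duplicate.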

In experiment [3] the test system is Rattus norvegicus. In words: Compound was evaluated for its ability to suppress food intake in one of two meal-fed rats after intraperitoneal administration of 32 ug/kg. Format: functional. Summed up:
(§2)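 Male Sprague-Dawley rats fed in one of two meal models, peptide ip. In "1-2-1" model, rats trained 4 days to eat ground chow 9–10 a.m. and 12–1 p.m., dosed 15 min before first meal, groups of 5–6. Or rats fasted 17 h overnight, given vehicle (100% DMSO) or peptide ip, 0.33 mL/kg, food weighed after 1 h, groups of 5–7. First-hour intake as % of control. ED50 from log-probit analysis; t-test versus controls.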

Experiment [4] relates to Rattus norvegicus. The experiment is described as follows: Compound was evaluated for its ability to suppress food intake in one of two meal-fed rats after intraperitoneal administration of 10 ug/kg. The format is functional. Summed up:
as §2

Experiment [5] is described as follows: Dose which caused 50% inhibition of the control intake was determined by log-probit analysis after intraperitoneal administration (CCK-8 receptor). The following applies: Rattus norvegicus.
Experiment [6] has as its system Rattus norvegicus. In words: Compound was evaluated for its ability to suppress food intake in one of two meal-fed rats after intraperitoneal administration of 3 ug/kg. The format is functional. An outline of the steps:
as §2

In experiment [7] the test system is Rattus norvegicus. In words: Dose which caused 50% inhibition of the control intake was determined by log-probit analysis after intraperitoneal administration. Format: functional. The following applies: ip. Summed up:
as §2

Experiment [8] concerns the target T1, Cholecystokinin receptor type A. In words: The compound was tested in vitro for inhibition of specific [3H]propionyl-CCK-8 binding to Cholecystokinin type A receptor in rat pancreatic membranes. The format is cell membranes, Membrane. An outline of the steps:
as §1

The subject of experiment [9] is Rattus norvegicus. The experiment is described as follows: Compound was evaluated for its ability to suppress food intake in one of two meal-fed rats after intraperitoneal administration of 320 ug/kg. Format: functional. An outline of the steps:
as §2

Experiment [10] concerns Rattus norvegicus. The experiment is described as follows: Compound was evaluated for its ability to suppress food intake in one of two meal-fed rats after intraperitoneal administration of 1240 ug/kg. Format: functional. An outline of the steps: as §2
Experiment [11] has as its system Rattus norvegicus. In words: Compound was evaluated for its ability to suppress food intake in one of two meal-fed rats after intraperitoneal administration of 0.3 ug/kg. Format: functional. An outline of the steps: as §2
Experiment [12] concerns Rattus norvegicus. In words: Compound was evaluated for its ability to suppress food intake in one of two meal-fed rats after intraperitoneal administration of 20 ug/kg. The format is functional. An outline of the steps:
as §2

Experiment [13] concerns Rattus norvegicus. The experiment is described as follows: Compound was evaluated for its ability to suppress food intake in one of two meal-fed rats after intraperitoneal administration of 14 ug/kg. The format is functional. Summed up: as §2
Experiment [14] relates to Rattus norvegicus. The experiment is described as follows: Compound was evaluated for its ability to suppress food intake in one of two meal-fed rats after intraperitoneal administration of […]. The format is functional.

As for `CSCC[C@H](NC(=O)[C@H](Cc1c[nH]c2ccccc12)NC(=O)CNC(=O)[C@H](Cc1ccc(S(=O)(=O)O)cc1)NC(=O)O)C(=O)N[C@@H](CC(=O)O)C(=O)N[C@@H](Cc1ccccc1)C(N)=O` ({CO}-[Phe(4-SO3H)]GWMDF-NH2), the half-inhibitory concentration (IC50) in experiment [1] turned out to be 1200 nM; in experiment [2], 1300 nM. Further, the Control in experiment [3] is 69%.
Consider `CSCC[C@H](NC(=O)[C@H](Cc1ccc(S(=O)(=O)O)cc1)NC(=O)O)C(=O)NCC(=O)N[C@@H](Cc1c[nH]c2ccccc12)C(=O)N[C@@H](CCSC)C(=O)N[C@@H](CC(=O)O)C(=O)N[C@@H](Cc1ccccc1)C(N)=O` ({CO}-[Phe(4-SO3H)]MGWMDF-NH2), for which the IC50 in [1] was 0.6 nM; in [2], 4.4 nM. Besides, the Control in experiment [4] turned out to be 36%; in experiment [6], 81%; in [3] it was 6%. For the same molecule, in experiment [5], the median effective dose (ED50) came out at 7 µmol/kg.
Consider `CSCC[C@H](NC(=O)[C@H](Cc1c[nH]c2ccccc12)NC(=O)c1cccc(NC(=O)[C@H](Cc2ccc(S(=O)(=O)O)cc2)NC(=O)O)c1)C(=O)N[C@@H](CC(=O)O)C(=O)N[C@@H](Cc1ccccc1)C(N)=O` ({CO}-[Phe(4-SO3H)][3Abz]WMDF-NH2), for which the 50% effect level in experiment [7] (ED50) was put at a dose of 3 µmol/kg. For the same molecule, the IC50 in experiment [8] worked out at 2.1 nM; in experiment [2], 0.48 nM. The Control in experiment [9] turned out to be 4%; in experiment [6] it was 52%; in experiment [3] it was 14%.
Take `CSCC[C@H](NC(=O)[C@H](Cc1c[nH]c2ccccc12)NC(=O)c1ccc(NC(=O)[C@H](Cc2ccc(S(=O)(=O)O)cc2)NC(=O)O)cc1)C(=O)N[C@@H](CC(=O)O)C(=O)N[C@@H](Cc1ccccc1)C(N)=O` ({CO}-[Phe(4-SO3H)][4Abz]WMDF-NH2): the ED50 in experiment [7] was greater than 1240 µmol/kg. Besides, the IC50 in experiment [8] turned out to be 1600 nM; in experiment [2], 0.085 nM. Further, the Control in experiment [10] is 75%.
Regarding `CSCC[C@H](NC(=O)[C@H](Cc1c[nH]c2ccccc12)NC(=O)CCCCCNC(=O)[C@H](Cc1ccc(S(=O)(=O)O)cc1)NC(=O)O)C(=O)N[C@@H](CC(=O)O)C(=O)N[C@@H](Cc1ccccc1)C(N)=O` ({CO}-[Phe(4-SO3H)][Ahx]WMDF-NH2), the IC50 in [1] worked out at 360 nM; in experiment [2] it was 13 nM. Moreover, in experiment [9], the Control is given as 80%.
With `CSCC[C@H](NC(=O)[C@H](Cc1c[nH]c2ccccc12)NC(=O)CCCCNC(=O)[C@H](Cc1ccc(S(=O)(=O)O)cc1)NC(=O)O)C(=O)N[C@@H](CC(=O)O)C(=O)N[C@@H](Cc1ccccc1)C(N)=O` ({CO}-[Phe(4-SO3H)][Ava]WMDF-NH2), the figures for the half-maximal inhibitory concentration (IC50) in [1] and in [2] were 22 nM and 9 nM, respectively. In addition, the Control worked out at 9% in experiment [9], 102% in experiment [6] and 54% in [3].
Take `CSCC[C@H](NC(=O)[C@H](Cc1c[nH]c2ccccc12)NC(=O)CCCNC(=O)[C@H](Cc1ccc(S(=O)(=O)O)cc1)NC(=O)O)C(=O)N[C@@H](CC(=O)O)C(=O)N[C@@H](Cc1ccccc1)C(N)=O` ({CO}-[Phe(4-SO3H)][GABA]WMDF-NH2): the values for the concentration for half-maximal inhibition (IC50) in experiment [1] and in experiment [2] were 4.9 nM and 1.8 nM, respectively. For the same molecule, the Control in [9] came out at 1%; in [6], 69%; in [11] it was 104%; in experiment [12] it was 6%; in [3], 11%. Moreover, in experiment [5], the 50% effect level (ED50) was put at a dose of 4.7 µmol/kg.
In experiment [7], `CSCC[C@H](NC(=O)[C@H](Cc1c[nH]c2ccccc12)NC(=O)c1cccc(NC(=O)[C@H](Cc2ccc(S(=O)(=O)O)cc2)NC(=O)O)c1C)C(=O)N[C@@H](CC(=O)O)C(=O)N[C@@H](Cc1ccccc1)C(N)=O` ({CO}-[Phe(4-SO3H)][X1]WMDF-NH2) registered an ED50 of 24 µmol/kg. Moreover, the IC50 in [8] was 2.7 nM; in experiment [2], 0.91 nM. Moreover, the Control in experiment [9] is recorded as 5.9%; in experiment [13], 58%; in experiment [14], 104%; in experiment [3] it was 44%.
In the case of `CSCC[C@H](NC(=O)[C@H](Cc1c[nH]c2ccccc12)NC(=O)C[C@@H]1CCCC[C@@H]1NC(=O)[C@H](Cc1ccc(S(=O)(=O)O)cc1)NC(=O)O)C(=O)N[C@@H](CC(=O)O)C(=O)N[C@@H](Cc1ccccc1)C(N)=O` ({CO}-[Phe(4-SO3H)][X3]WMDF-NH2), in experiment [7], the ED50 was greater than 320 µmol/kg. Also, the values for the half-inhibitory concentration (IC50) in experiment [8] and in [2] were 161 nM and 3.4 nM, respectively. Moreover, the Control in experiment [9] was 80%.
Molecule `CSCC[C@H](NC(=O)[C@H](Cc1c[nH]c2ccccc12)NC(=O)c1cc(NC(=O)[C@H](Cc2ccc(S(=O)(=O)O)cc2)NC(=O)O)ccc1C)C(=O)N[C@@H](CC(=O)O)C(=O)N[C@@H](Cc1ccccc1)C(N)=O` ({CO}-[Phe(4-SO3H)][X4]WMDF-NH2) showed an ED50 in [7] greater than 320 µmol/kg. Also, the IC50 in experiment [8] is 73 nM; in experiment [2], 5 nM. Moreover, the Control in [9] is recorded as 95%.
`CSCC[C@H](NC(=O)[C@H](Cc1c[nH]c2ccccc12)NC(=O)C[C@H]1CCCC[C@@H]1NC(=O)[C@H](Cc1ccc(S(=O)(=O)O)cc1)NC(=O)O)C(=O)N[C@@H](CC(=O)O)C(=O)N[C@@H](Cc1ccccc1)C(N)=O` ({CO}-[Phe(4-SO3H)][X5]WMDF-NH2) had a median effective dose (ED50) in experiment [7] greater than 320 µmol/kg. Also, the IC50 in experiment [8] was found to be 165 nM. Further, the Control in experiment [9] was found to be 90%.
For the molecule `CSCC[C@H](NC(=O)[C@H](Cc1c[nH]c2ccccc12)NC(=O)CCNC(=O)[C@H](Cc1ccc(S(=O)(=O)O)cc1)NC(=O)O)C(=O)N[C@@H](CC(=O)O)C(=O)N[C@@H](Cc1ccccc1)C(N)=O` ({CO}-[Phe(4-SO3H)][βAla]WMDF-NH2), the IC50 in experiment [1] amounted to 10000 nM; in experiment [2], 3600 nM. The same molecule yielded a Control in experiment [3] of 108%.

As usually defined, the IC50 is the point on the concentration scale where inhibition reaches its midpoint. Low readings indicate inhibition by little substance, high ones a need for much substance. Broadly, the ED50 is the dose at which the effect has come halfway, by size or by number of responders. Lower therefore signals greater potency.
